Results as given in ChEMBL document CHEMBL1687710, “Heterocyclic compounds that inhibit Rev-RRE function and human immunodeficiency virus type 1 replication” (Antimicrob Agents Chemother, 2008).
Active and inactive are the calls of the source. The calls are words filed in the database; no cut-off is given here.

Columns and labels:
[1] = Inhibition of HIV1 Rev expressed in african green monkey 5BD.1 cells assessed as inhibition of p24 antigen treated for 16 hrs after washout with medium again readded for 24 hrs by ELISA
[2] = Inhibition of HIV1 Rev expressed in human HeLa cells co-expressing renilla luciferase reporter gene assessed as inhibition of renilla luciferase expression after 24 hrs; assay type: cell-based; conditions: Human immunodeficiency virus 1, HeLa
Method in brief: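 HeLa line with stably integrated Rev-dependent Renilla luciferase reporter (CMV promoter) plus bicistronic firefly luciferase/HIV-1 IIIB rev construct under Tet-Off; doxycycline withdrawn to induce Rev and both luciferases while compound added at various concentrations.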

[3] = Cytotoxicity against african green monkey 5BD.1 cells after 2 days by MTS assay; assay type: cell-based; conditions: chlorocebus aethiops, read-out: TC50
Method in brief: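 5BD.1 cells (COS-derived, Rev-dependent Gag-Pol particle producers; 20,000/well) were given compound at 0.1–30 μM for 16 h, then refreshed with compound for 24 h more. Cells were collected at 40 h for the MTS proliferation assay, with formazan read at 492 nm versus untreated cells. TC50 was by curve fit.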

[4] = Cytotoxicity against human MT4 cells after 5 days by MTS assay; assay type: cell-based; conditions: read-out: TC50
Method in brief: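 MT-4 T cells were incubated with compound for 5 days. Toxicity was by MTS tetrazolium reduction, with formazan absorbance at 492 nm compared with cells given no compound.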

HeLa = assay: Inhibition of HIV1 Rev expressed in human HeLa cells co-expressing firefly luciferase reporter gene assessed as inhibition of firefly luciferase expression after 24 hrs; assay type: cell-based; conditions: Human immunodeficiency virus 1
Method in brief: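 HeLa line with an integrated Rev-dependent Renilla luciferase reporter, plus firefly luciferase and HIV-1 IIIB Rev under Tet-Off control. Doxycycline was removed to induce expression alongside compound at various concentrations. Cells were plated at 2 × 10^4/well in triplicate.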

[5] = tested on: Human immunodeficiency virus 1; assay: Antiviral activity against HIV1 Brazilian isolate 93BR021 infected in PHA-stimulated human PBMC assessed as inhibition of viral replication after 7 days; assay type: functional, organism-based; conditions: Human immunodeficiency virus 1, Brazilian isolate 93BR021, 168 h
Method in brief: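 PHA-stimulated (4 μg/ml, 48–72 h) PBMCs pooled from at least two donors, kept in 20 U/ml IL-2, 5 × 10^4 cells/well. Infected with primary isolate 93BR021 (CCR5-tropic, subtype B) at MOI ≈0.1 with nine compound concentrations, triplicate wells, for 7 days. Supernatant reverse transcriptase activity was read, then cell MTS toxicity. EC50 was interpolated between bracketing points.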

[6] = tested on: Human immunodeficiency virus 1; assay: Antiviral activity against HIV1 infected in TNFalpha-stimulated human U1 cells assessed as inhibition of p24 synthesis at 5 uM after 24 hrs by Western blotting; assay type: functional, organism-based
Method in brief: (§1)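 U1 cells carrying integrated provirus were induced with TNF-α and given compound (5 or 10 μM). After 24 h, cells were harvested and analysed by Western blot for p24, Pr55gag and Nef using p24- and Nef-specific monoclonal antibodies.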

U1 = assay: Cytotoxicity against human U1 cells after 3 days by MTS assay; assay type: cell-based; conditions: u1, 72 h
[7] = tested on: Human immunodeficiency virus 1; assay: Antiviral activity against HIV1 NL4-3 infected in human SupT1 cells assessed as inhibition of viral growth at 0.8 uM after 30 days by p24 ELISA; assay type: functional, organism-based; conditions: SUP-T1
Method in brief: (§2)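 SupT1 cells (5 × 10^6) were Polybrene-treated and infected with NL4-3 (50 ng p24 equivalents), then washed. They were cultured in RPMI/10% FCS with compound at fixed levels (0.8 and 8 μM, or 1 and 10 μM) or none. Cultures were split every 3 days with fresh compound-containing medium for 30–31 days. Supernatant p24 was measured by ELISA.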

[8] = tested on: Human immunodeficiency virus 1; assay: Antiviral activity against HIV1 NL4-3 infected in human 293T cells assessed as inhibition of Nef synthesis at 8 uM after 24 hrs by Western blotting
[9] = tested on: Human immunodeficiency virus 1; assay: Antiviral activity against HIV1 infected in TNFalpha-stimulated human U1 cells assessed as inhibition of viral replication after 72 hrs; assay type: functional, organism-based; conditions: for EC50: Human immunodeficiency virus 1, U1, 72 h
Method in brief: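 U1 cells (50,000/ml, RPMI/10% FCS) were induced with 5 ng/ml TNF-α and given compound at the same time over a six-point range from 0 to 11.9 or 25.1 μM, for 3 days. Supernatant reverse transcriptase activity was read. Cell toxicity was by MTS reduction (formazan at 492 nm) relative to untreated cells. Values were interpolated between bracketing points.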

[10] = Inhibition of HIV1 Rev-Rev response element-mediated p24 antigen production expressed in human HEK 293T cells after 72 hrs; conditions: Human immunodeficiency virus 1, HEK-293T
HEK-293T = assay: as above; conditions: Human immunodeficiency virus 1
[11] = tested on: Human immunodeficiency virus 1; assay: Antiviral activity against HIV1 NL4-3 infected in human 293T cells assessed as inhibition of p24 synthesis at 8 uM after 24 hrs by Western blotting
[12] = Inhibition of Mason-Pfizer monkey virus […]constitutive transport element-mediated p24 antigen production expressed in human HEK 293T cells after 72 hrs
[13] = tested on: Human immunodeficiency virus 1; assay: Inhibition of HIV1 Rev-radiolabeled Rev response element interaction at up to 100 uM after 10 mins by electrophoretic mobility shift assay
Method in brief: (§3)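 A 234-bp RRE RNA was transcribed with [32P]UTP and T7 polymerase, then refolded (80°C 3 min, slow cooling). RRE (0.5 ng) was incubated with bacterial Rev (38 ng) in HEPES-KOH pH 7.8, 200 mM KCl, 4 mM MgCl2, glycerol with compound (up to 100 μM) on ice for 10 min. Complexes were resolved by PAGE and read by phosphorimager.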

[14] = tested on: Human immunodeficiency virus 1; assay: Antiviral activity against HIV1 NL4-3 infected in human SupT1 cells assessed as inhibition of viral growth at 8 uM after 30 days by p24 ELISA; assay type: functional, organism-based; conditions: SUP-T1
Method in brief: as §2

[15] = tested on: Human immunodeficiency virus 1; assay: Antiviral activity against HIV1 infected in TNFalpha-stimulated human U1 cells assessed as inhibition of Pr55gag synthesis at 5 uM after 24 hrs by Western blotting; assay type: functional, organism-based
Method in brief: as §1

[16] = tested on: Human immunodeficiency virus 1; assay: Antiviral activity against HIV1 infected in TNFalpha-stimulated human U1 cells assessed as inhibition of Nef synthesis at 5 uM after 24 hrs by Western blotting; assay type: functional, organism-based
Method in brief: as §1

[17] = tested on: Human immunodeficiency virus 1; assay: Inhibition of HIV1 Rev-radiolabeled Rev response element interaction after 10 mins by electrophoretic mobility shift assay
Method in brief: as §3

[18] = tested on: Human immunodeficiency virus 1; assay: Antiviral activity against HIV1 infected in TNFalpha-stimulated human U1 cells assessed as inhibition of p24 synthesis at 10 uM after 24 hrs by Western blotting; assay type: functional, organism-based
Method in brief: as §1

[19] = tested on: Human immunodeficiency virus 1; assay: Antiviral activity against HIV1 NL4-3 infected in human SupT1 cells assessed as inhibition of viral growth at 10 uM after 30 days by p24 ELISA; assay type: functional, organism-based; conditions: SUP-T1
Method in brief: as §2

[20] = tested on: Human immunodeficiency virus 1; assay: Antiviral activity against HIV1 NL4-3 infected in human 293T cells assessed as inhibition of p24 synthesis at 10 uM after 24 hrs by Western blotting
[21] = tested on: Human immunodeficiency virus 1; assay: Antiviral activity against HIV1 NL4-3 infected in human 293T cells assessed as inhibition of Nef synthesis at 10 uM after 24 hrs by Western blotting
[22] = tested on: Human immunodeficiency virus 1; assay: Antiviral activity against HIV1 infected in TNFalpha-stimulated human U1 cells assessed as inhibition of Nef synthesis at 10 uM after 24 hrs by Western blotting; assay type: functional, organism-based
Method in brief: as §1

[23] = tested on: Human immunodeficiency virus 1; assay: Antiviral activity against HIV1 infected in TNFalpha-stimulated human U1 cells assessed as inhibition of Pr55gag synthesis at 10 uM after 24 hrs by Western blotting; assay type: functional, organism-based
Method in brief: as §1

[24] = tested on: Human immunodeficiency virus 1; assay: Antiviral activity against HIV1 NL4-3 infected in human SupT1 cells assessed as inhibition of viral growth at 1 uM after 30 days by p24 ELISA; assay type: functional, organism-based; conditions: SUP-T1
Method in brief: as §2

| Structure (SMILES) | EC50 [1] | EC50 [2] | CC50 at 48 h [3] | CC50 at 120 h [4] | TC50 (HeLa) | further results |
| --- | --- | --- | --- | --- | --- | --- |
| CC(=O)Nc1cccc2n[se]nc12 | 10 µM | 8.99 µM | > 30 µM | > 100 µM | 51.6 µM | – |
| COC(=O)c1c(N)ncn1-c1ccc(C)cc1 | 22 µM | 11.2 µM | > 30 µM | > 100 µM | > 41.8 µM | – |
| Fc1ccc(Nc2ncnc3ccccc23)cc1Cl | 3 µM | 8.98 µM | > 30 µM | – | > 40.8 µM | – |
| Cc1cn([C@H]2C[C@H](N=[N+]=[N-])[C@@H](CO)O2)c(=O)[nH]c1=O [ZIDOVUDINE] | – | – | – | – | – | EC50 [5]: 2.47 µM |
| CCC(=C/[C@H](C)C/C=C/C(C)=C/[C@@H](C)C(=O)[C@@H](C)[C@H](O)[C@@H](C)C/C(C)=C/C(=O)O)/C=C/[C@@H]1OC(=O)C=C[C@@H]1C [LEPTOMYCIN B] | – | 0.00822 µM | – | – | 0.02 µM | – |
| COc1ccc2nc(C(F)(F)F)c(C#N)c(N)c2c1 | 2.5 µM | 2.24 µM | > 30 µM | 28 µM | 17.2 µM | Activity [6]: Active; Activity (U1): Toxic; Activity [7]: Active; Activity [8]: inactive; Activity [9]: Dose-dependent effect; EC50 [9]: < 0.25 µM; EC50 [10]: 1.9 µM; inhibition (HEK-293T): Dose-dependent effect; Activity [11]: Active; EC50 [12]: > 15 µM; inhibition [13]: inactive; Activity [14]: Active; EC50 [5]: 0.63 µM; Activity [15]: Active; Activity [16]: inactive |
| NC[C@@H]1O[C@H](O[C@H]2[C@@H](O)[C@H](O[C@@H]3[C@@H](O)[C@H](N)C[C@H](N)[C@H]3O[C@H]3O[C@H](CN)[C@@H](O)[C@H](O)[C@H]3N)O[C@@H]2CO)[C@H](N)[C@@H](O)[C@@H]1O | – | – | – | – | – | inhibition [17]: Active |
| COc1ccc2cc3c(N)n[nH]c3nc2c1 | 0.9 µM | 0.48 µM | > 30 µM | 20 µM | 8.41 µM | – |
| Cc1ccc(NC(=O)c2sc(Cl)nc2C(F)(F)F)cc1 | 1.9 µM | 9.73 µM | 25 µM | 18 µM | > 39.5 µM | – |
| COc1cccc(NC(=O)c2cc(Cl)nnc2Cl)c1 | 4.9 µM | 8 µM | > 30 µM | 50 µM | 18.5 µM | – |
| CCc1c(C)nc2sc(C(N)=O)c(N)c2c1C | 0.9 µM | 1.07 µM | > 30 µM | 32 µM | > 37.6 µM | Activity [18]: Active; Activity [19]: Active; Activity [20]: Active; Activity [21]: inactive; Activity [9]: Dose-dependent effect; EC50 [9]: 0.4 µM; EC50 [10]: 3.8 µM; inhibition (HEK-293T): Dose-dependent effect; Activity [22]: inactive; EC50 [12]: > 15 µM; inhibition [13]: inactive; EC50 [5]: 0.29 µM; Activity [23]: Active; Activity [24]: Active |
| O=c1c2ccccc2n2nnc3ccc(NCCCN4CCN(CCCNc5ccc6nnn7c8ccccc8c(=O)c5c67)CC4)c1c32 [TEMACRAZINE] | – | – | – | – | – | EC50 [9]: 2 µM |
| CCc1c(C(=O)Nc2ccccc2)c(C)nc2sc(C(N)=O)c(N)c12 | 3 µM | 2.42 µM | > 30 µM | > 100 µM | 7.91 µM | – |
| CS(=O)(=O)c1ncc(-c2ccc(Br)cc2)cn1 | 0.2 µM | 7.48 µM | > 30 µM | 10 µM | 30.9 µM | – |
| CCOC(=O)c1c(N)ncn1-c1ccccc1 | 30 µM | 11 µM | > 30 µM | > 100 µM | 33 µM | – |
